Results published in ChEMBL document CHEMBL4038331 (J Med Chem, 2017).
pIC50: −log10 of the molar value. Active and inactive are the calls of the source. The calls are words filed in the database; no cut-off is given here.

Columns and labels:
Liver [1] = test: Induction of basal respiration in rat liver mitochondria measured 5 mins after ADP phosphorylation in presence of glutamate/malate; format: functional
How it was run: (§1)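 Glutamate/malate (10/5 mM) or succinate (5 mM) was the substrate, with compound 2.5–10 μM for 5 min (state 2). ADP was added (125 nmol glutamate/malate; 75 nmol succinate), then oligomycin 2 μg/mL, then FCCP 1 μM. RCR and ADP/O were calculated. Seven experiments.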

[2] = Iron chelating activity in ammonium acetate buffer assessed as inhibition of [Fe(ferrozine)3]2+ formation at 100 uM at pH 6.7 measured after 10 mins by spectrophotometric analysis
How it was run: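 Ferrozine assay in ammonium acetate buffer pH 6.7. Compound (100 μM) plus ammonium iron(II) sulfate (20 μM) for 10 min, read at 562 nm. Ferrozine was added, incubated 10 min at 37 °C, and re-read at 562 nm. The first reading was subtracted, with a DMSO blank and EDTA = 100%. Three experiments.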

Liver [3] = test: Induction of basal oxygen consumption under nonphosphorylative conditions in rat liver mitochondria after 5 mins in presence of glutamate/malate; format: functional; how it was run: as §1
Liver [4] = test: Drug uptake in rat liver extra-mitochondria at 1 uM in presence of succinate/valinomycin by TPP+-based electrode assay; format: ADME, tissue-based
How it was run: (§2)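 TPP+-selective electrode with rat liver mitochondria (0.5 mg/mL) in 120 mM KCl, 10 mM HEPES pH 7.2, 1 mM EGTA at 37 °C with rotenone 1.5 μM. Five 1 μM additions calibrated the electrode, then succinate 10 mM was added, then valinomycin 0.2 μg/mL. The accumulation ratio assumed a matrix volume of ~0.5 μL/mg with a binding correction.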

Liver [5] = test: Decrease in oxidative phosphorylation efficiency in rat liver mitochondria assessed as reduction in respiratory control ratio after 5 mins in presence of glutamate/malate; format: functional; how it was run: as §1
Liver [6] = test: Induction of basal respiration in rat liver mitochondria measured 5 mins after ADP phosphorylation in presence of succinate; format: functional; how it was run: as §1
[7] = Antioxidant activity assessed as GO radical scavenging activity measured for 30 mins in absence of light; format: functional
How it was run: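 Ethanolic GO• (5 mM stock) diluted to absorbance 1.00 ± 0.02 at 428 nm. Test solutions (5–75 μM in ethanol) were added in triplicate and read at 428 nm at room temperature. Inhibition was taken against an ethanol blank (100% radical).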

Liver [8] = test: Decrease in oxidative phosphorylation efficiency in rat liver mitochondria assessed as reduction in coupling between ATP systhesis and oxygen consumption after 5 mins in presence of glutamate/malate; format: functional; how it was run: as §1
[9] = Redox potential of compound in Ag/AgCl-NaCl containing phosphate buffer at 0.1 mM at pH 7.4 by cyclic voltammetric analysis
How it was run: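 Voltammetry used a glassy carbon working electrode, Pt counter and Ag/AgCl reference. Compound was at 0.1 mM final (10 mM ethanolic stock) in pH 7.4 potassium phosphate electrolyte.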

Liver [10] = test: Antioxidant activity in rat liver mitochondria assessed as inhibition of FeSO4/H2O2-induced lipid peroxidation at 5 uM preincubated for 5 mins followed by FeSO4/H2O2 addition for 15 mins by TBARS-based fluorescence assay; format: functional
How it was run: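 Rat liver mitochondria (2 mg protein/mL) in 100 mM KCl, 10 mM Tris-HCl pH 7.6 with glutamate/malate at 37 °C. After 5 min with compound (5 μM), 100 μM FeSO4/500 μM H2O2/5 mM ascorbate was added for 15 min. Butylated hydroxytoluene, perchloric acid and thiobarbituric acid were added, then heated 15 min at 100 °C. Read-out as % of control, three experiments.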

[11] = Lipophilicity of compound in Ag/AgCl-NaCl containing PET membrane assessed as tranfer potential at pH 7; format: physicochemical
How it was run: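 Transfer across a liquid–liquid interface on a microporous PET membrane, with 1,6-dichlorohexane organic phase containing BTPPATPBCl. A gelled 2 mM BTPPACl + 2 mM NaCl reference was used, with 10 mM Tris-HCl pH 7.0 aqueous electrolyte.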

Liver [12] = test: Decrease in oxidative phosphorylation efficiency in rat liver mitochondria assessed as reduction in coupling between ATP systhesis and oxygen consumption after 5 mins in presence of succinate; format: functional; how it was run: as §1
[13] = Antioxidant activity assessed as ABTS radical scavenging activity measured each minute for 15 mins by spectrophotometric analysis; format: functional
How it was run: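 ABTS•+ generated from 7 mM ABTS plus potassium persulfate, held 16 h dark at room temperature, then diluted in ethanol to absorbance 0.72 ± 0.02. Ethanolic test solutions (10–500 μM) were added to radical solution in triplicate. Inhibition was taken against an ethanol blank (100% radical), and IC50 was read from dose–response curves.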

Liver [14] = test: Induction of ADP-stimulated respiration in rat liver mitochondria after 5 mins in presence of succinate; format: functional; how it was run: as §1
Liver [15] = test: Increase in oligomycin-inhibited respiration in rat liver mitochondria after 5 mins in presence of glutamate/malate; format: functional; how it was run: as §1
Liver [16] = test: Increase in oligomycin-inhibited respiration in rat liver mitochondria after 5 mins in presence of succinate; format: functional; how it was run: as §1
Liver [17] = test: Ratio of drug level in rat liver intra-mitochondria to extra-mitochondria at 1 uM in presence of succinate/valinomycin by TPP+-based electrode assay; format: ADME, tissue-based; how it was run: as §2
Liver [18] = test: Induction of ADP-stimulated respiration in rat liver mitochondria after 5 mins in presence of glutamate/malate; format: functional; how it was run: as §1
Liver [19] = test: Induction of basal oxygen consumption under nonphosphorylative conditions in rat liver mitochondria after 5 mins in presence of succinate; format: functional; how it was run: as §1
Liver [20] = test: Drug uptake in rat liver intra-mitochondria at 1 uM in presence of succinate/valinomycin by TPP+-based electrode assay; format: ADME, tissue-based; how it was run: as §2
[21] = Antioxidant activity assessed as DPPH radical scavenging activity measured every minute for 45 mins; format: functional
How it was run: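 DPPH• ethanolic solution diluted to absorbance 0.72 ± 0.02 at 515 nm. Ethanolic test solutions (50–500 μM) were added in triplicate and read at 515 nm. Inhibition was taken against an ethanol blank (100% radical), and IC50 was read from dose–response curves.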

[22] = Induction of mPTP in energized rat liver mitochondria at 2.5 to 10 uM after 5 mins in presence of succinate by spectrophotometric analysis
Liver [23] = test: Induction of membrane hyperpolarization in rat liver mitochondria assessed as change in repolarization potential at 2.5 uM; format: functional
How it was run: (§3)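 Safranine (5 μM) fluorescence (ex 495/em 586 nm) at 25 °C. Rat liver mitochondria (0.5 mg/2 mL) were in 200 mM sucrose, 1 mM KH2PO4, 10 mM Tris pH 7.4, 10 μM EGTA with glutamate/malate or succinate, after 5 min with 2.5–10 μM. ADP 25 nmol depolarised, then FCCP 1 μM was added. A valinomycin calibration in K+-free medium was used, five experiments.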

Rattus norvegicus [24] = organism: Rattus norvegicus; test: Inhibition of mPTP in energized rat liver mitochondria at 2.5 to 10 uM after 5 mins in presence of succinate by spectrophotometric analysis
Liver [25] = test: Inhibition of ADP-induced membrane depolarization in succinate energized rat liver mitochondria at 10 uM preincubated for 5 mins followed by ADP addition measured by safranine-based spectrofluorometric analysis; format: functional, tissue-based; how it was run: as §3
Liver [26] = test: Antioxidant activity in rat liver mitochondria assessed as inhibition of ADP/FeSO4-induced lipid peroxidation at 5 uM preincubated for 5 mins followed by ADP/FeSO4 addition; format: functional
How it was run: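 Rat liver mitochondria (2 mg) in 100 mM KCl, 10 mM Tris-HCl pH 7.6, with glutamate/malate (5/2.5 mM) at 37 °C. After 5 min with compound (5 μM), peroxidation was started with ADP/0.1 mM FeSO4. The lag phase of O2 consumption was measured by Clark electrode and expressed as % of control. Six experiments.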

Rattus norvegicus [27] = organism: Rattus norvegicus; test: Inhibition of mPTP in energized rat liver mitochondria at 10 uM after 5 mins in presence of succinate by spectrophotometric analysis
How it was run: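 Ca2+ (15–50 μM, titrated daily) added to trigger mPTP, with cyclosporin A as control. Swelling followed as light scattering at 540 nm with stirring at 37 °C. Reported as Δabsorbance; mean ± SEM, n=3.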

Row | SMILES | Activity (Liver [1]) | inhibition [2] | Activity (Liver [3]) | Drug uptake (Liver [4]) | Activity (Liver [5]) | Activity (Liver [6]) | pIC50 [7] | Activity (Liver [8]) | Activity [9] | inhibition (Liver [10]) | Activity [11] | Activity (Liver [12]) | pIC50 [13] | Activity (Liver [14]) | Activity (Liver [15]) | Activity (Liver [16]) | Ratio (Liver [17]) | Activity (Liver [18]) | Activity (Liver [19]) | Drug uptake (Liver [20]) | also measured
1 | CS(=O)(=O)[O-].O=C(/C=C/c1ccc(O)c(O)c1)NCCCCCC[P+](c1ccccc1)(c1ccccc1)c1ccccc1 | Dose-dependent effect | Active | Dose-dependent effect | 1.8 µM | Dose-dependent effect | Dose-dependent effect | 5.39 | Dose-dependent effect | 0.164 V | Active | 0.396 V | Dose-dependent effect | 4.52 | Dose-dependent effect | Dose-dependent effect | Dose-dependent effect | 2500 | Dose-dependent effect | Dose-dependent effect | 2.5 mM | pIC50 [21]: 4.53
2 | CS(=O)(=O)[O-].O=C(/C=C/c1cc(O)c(O)c(O)c1)NCCCCCCCCCC[P+](c1ccccc1)(c1ccccc1)c1ccccc1 | Dose-dependent effect |  | Dose-dependent effect | 1.4 µM | Dose-dependent effect | Dose-dependent effect | 5.60 | Dose-dependent effect | 0.057 V | Active | 0.377 V | Dose-dependent effect | 5.12 | Dose-dependent effect | Dose-dependent effect | Dose-dependent effect | 3500 | Dose-dependent effect | Dose-dependent effect | 5 mM | Activity [22]: Non-Toxic; Activity (Liver [23]): 25 mV; inhibition (Rattus norvegicus [24]): Active; inhibition (Liver [25]): Active; inhibition (Liver [26]): Active; pIC50 [21]: 4.86
3 | COC1=C(OC)C(=O)C(CCCCCCCCCC[P+](c2ccccc2)(c2ccccc2)c2ccccc2)=C(C)C1=O.CS(=O)(=O)[O-] [MITOQUINONE MESYLATE] |  | inactive |  |  |  |  |  |  |  |  |  |  |  |  |  |  |  |  |  |  | Activity [22]: Non-Toxic; inhibition (Rattus norvegicus [27]): inactive
